Laboratory results from ChEMBL document CHEMBL4825663 (J Med Chem, 2021).
The source made the active and inactive calls. The rule behind the calls is not given here.

What was measured:
[1] = target: T1, Multidrug and toxin extrusion protein 1 (Homo sapiens, UniProt Q96FL8); assay: Inhibition of human MATE1 assessed as reduction in intracellular probe substrate accumulation upto 100 uM by microplate scintillation counter analysis relative to control; format: cell-based
T1 sequence (Q96FL8 whole entry): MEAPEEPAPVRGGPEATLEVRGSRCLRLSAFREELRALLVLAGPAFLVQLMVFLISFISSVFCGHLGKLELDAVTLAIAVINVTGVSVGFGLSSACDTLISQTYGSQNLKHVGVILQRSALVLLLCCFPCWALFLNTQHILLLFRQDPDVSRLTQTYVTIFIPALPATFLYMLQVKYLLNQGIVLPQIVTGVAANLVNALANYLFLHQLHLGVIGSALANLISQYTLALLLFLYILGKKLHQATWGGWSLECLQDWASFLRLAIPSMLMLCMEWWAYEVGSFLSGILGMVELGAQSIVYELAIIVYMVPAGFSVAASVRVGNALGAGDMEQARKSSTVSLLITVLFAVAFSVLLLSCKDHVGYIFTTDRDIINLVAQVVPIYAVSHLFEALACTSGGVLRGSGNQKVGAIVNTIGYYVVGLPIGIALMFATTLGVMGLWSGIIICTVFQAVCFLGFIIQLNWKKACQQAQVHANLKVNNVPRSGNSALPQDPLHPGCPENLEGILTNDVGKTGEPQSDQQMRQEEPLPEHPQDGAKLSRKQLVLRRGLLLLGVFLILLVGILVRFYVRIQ
In short: (§1)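 Cellular uptake-inhibition assays used Chinese hamster ovary, HEK293 or MDCKII cells stably expressing the respective human SLC transporter, run alongside the corresponding control cells. Inhibitor was tested at concentrations up to 100 μM.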

[2] = Apparent permeability from apical to basolateral side in MDCK-II cells after 120 mins by LC-MS/MS analysis; format: ADME, cell-based, Canis lupus familiaris; conditions: dog
[3] = target: T2, Organic anion transporter 3 (Homo sapiens, UniProt Q8TCC7); assay: Inhibition of human OAT3 assessed as reduction in intracellular probe substrate accumulation upto 100 uM by microplate scintillation counter analysis relative to control; format: cell-based; in short: as §1
T2 sequence (Q8TCC7 whole entry): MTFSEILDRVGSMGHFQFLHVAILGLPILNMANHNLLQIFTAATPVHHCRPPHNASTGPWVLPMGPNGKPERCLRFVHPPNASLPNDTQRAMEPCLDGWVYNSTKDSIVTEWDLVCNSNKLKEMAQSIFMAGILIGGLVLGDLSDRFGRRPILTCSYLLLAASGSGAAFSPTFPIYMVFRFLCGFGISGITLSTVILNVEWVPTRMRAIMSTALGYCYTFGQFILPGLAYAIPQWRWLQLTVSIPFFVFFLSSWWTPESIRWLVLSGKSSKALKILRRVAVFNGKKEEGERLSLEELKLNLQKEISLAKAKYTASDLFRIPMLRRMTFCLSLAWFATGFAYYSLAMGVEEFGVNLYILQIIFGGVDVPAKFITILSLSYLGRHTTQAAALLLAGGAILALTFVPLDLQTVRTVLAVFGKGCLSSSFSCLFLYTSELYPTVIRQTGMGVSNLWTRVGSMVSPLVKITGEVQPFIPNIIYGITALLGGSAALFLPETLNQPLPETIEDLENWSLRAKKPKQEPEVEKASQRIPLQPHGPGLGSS

[4] = AUClast in Sprague-Dawley rat at 10 mg/kg, po measured upto 48 hrs by LC-MS/MS analysis; format: ADME, organism-based; set-up: route oral, dose 10 mg/kg, time <=48; conditions: in vivo
In short: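 Single dose in male Sprague-Dawley rats and male Beagle dogs (n = 3 per species), given 3 mg/kg IV or 10 mg/kg PO. Plasma was sampled to derive Cmax, Tmax, T1/2 and AUClast by each route. Oral bioavailability (F) was calculated from the PO and IV AUClast.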

[5] = Oral bioavailability in Beagle dog at 10 mg/kg measured upto 48 hrs by LC-MS/MS analysis; format: ADME, organism-based, Canis lupus familiaris; conditions: in vivo
In short: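 Plasma pharmacokinetics in male Sprague-Dawley rats and male Beagle dogs (n = 3 per species), each given a single dose by IV at 3 mg/kg and by PO at 10 mg/kg. Cmax, Tmax, T1/2 and AUClast were derived for each route. F (%) was calculated from the PO and IV AUClast.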

Cytochrome P450 3A4 = Cytochrome P450 3A4 (Homo sapiens, UniProt P08684); assay: Drug metabolism assessed as human CYP3A4-mediated metabolism; format: ADME; conditions: recombinant enzyme
[6] = Toxicity in Sprague-Dawley rat at 2000 mg/kg, po administered as single dose and measured upto 13 weeks; format: organism-based; conditions: in vivo, 2184 h
[7] = Toxicity in Sprague-Dawley rat at 200 mg/kg, po administered as repeated dose and measured upto 13 weeks; format: organism-based; conditions: in vivo, 2184 h
[8] = Toxicity in Beagle dog at 200 mg/kg, po administered as repeated dose and measured upto 13 weeks; format: organism-based, Canis lupus familiaris; conditions: in vivo, 2184 h
[9] = Toxicity in Beagle dog assessed as increase in total leukocyte and eosinophil counts at >= 100 mg/kg, po and measured after 13 weeks; format: organism-based, Canis lupus familiaris; conditions: in vivo, 2184 h
[10] = Drug distribution in Beagle dog spinal cord; format: ADME, tissue-based, Canis lupus familiaris; conditions: in vivo
[11] = Tmax in Beagle dog at 10 mg/kg, po measured upto 48 hrs by LC-MS/MS analysis; conditions: in vivo
[12] = Cmax in Sprague-Dawley rat at 10 mg/kg, po measured upto 48 hrs by LC-MS/MS analysis; conditions: in vivo
[13] = Drug distribution in BALB/c mouse liver at 20 mg/kg, po measured upto 24 hrs in presence of 10 mg/kg encequidar by LC-MS/MS analysis; format: ADME, organism-based; conditions: in vivo
[14] = Ratio of drug concentration in BALB/c mouse large intestine to plasma at 20 mg/kg, po measured upto 24 hrs in presence of 10 mg/kg encequidar by LC-MS/MS analysis; format: ADME, organism-based
[15] = Ratio of drug concentration in BALB/c mouse stomach to plasma at 20 mg/kg, po measured upto 24 hrs in presence of 10 mg/kg encequidar by LC-MS/MS analysis; format: ADME, organism-based
MDA-MB-231 = assay: Antitumor activity against human MDA-MB-231 cells xenografted in athymic nude mouse assessed as reduction in tumor growth at 40 mg/kg, po administered every other day for 4 doses in presence 16 mg/kg encequidar and monitored for 70 to 82 days; format: functional, organism-based; conditions: time 70-82 day
NCI-H460 [16] = assay: Antitumor activity against human NCI-H460 cells xenografted in athymic nude mouse assessed as median tumor growth delay at 18 mg/kg, iv administered every other day for 4 doses and monitored for 48 days; format: functional; conditions: time 48 day
In short: (§2)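 Female athymic NCr-nu mice carried subcutaneous NCI-H460 xenografts. […] Tumor weights and body weights were followed for 48 days after implantation. Read-out was median tumor growth delay.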

NCI-H460 [17] = assay: Antitumor activity against human NCI-H460 cells xenografted in athymic nude mouse assessed as median tumor growth delay at 40 mg/kg, po administered every other day for 4 doses in presence of 16 mg/kg encequidar and monitored for 48 days; format: functional; conditions: time 48 day; in short: as §2
[18] = Toxicity in athymic nude mouse xenografted with human NCI-H460 cells assessed as reduction in body weight at 30 to 50 mg/kg, po administered every other day for 4 doses in presence of 12 to 20 mg/kg encequidar and monitored for 48 days; format: organism-based; conditions: in vivo, 1152 h, dose 30-50 mg/kg, time 48 day

Sequence of Cytochrome P450 3A4 (P08684 whole entry): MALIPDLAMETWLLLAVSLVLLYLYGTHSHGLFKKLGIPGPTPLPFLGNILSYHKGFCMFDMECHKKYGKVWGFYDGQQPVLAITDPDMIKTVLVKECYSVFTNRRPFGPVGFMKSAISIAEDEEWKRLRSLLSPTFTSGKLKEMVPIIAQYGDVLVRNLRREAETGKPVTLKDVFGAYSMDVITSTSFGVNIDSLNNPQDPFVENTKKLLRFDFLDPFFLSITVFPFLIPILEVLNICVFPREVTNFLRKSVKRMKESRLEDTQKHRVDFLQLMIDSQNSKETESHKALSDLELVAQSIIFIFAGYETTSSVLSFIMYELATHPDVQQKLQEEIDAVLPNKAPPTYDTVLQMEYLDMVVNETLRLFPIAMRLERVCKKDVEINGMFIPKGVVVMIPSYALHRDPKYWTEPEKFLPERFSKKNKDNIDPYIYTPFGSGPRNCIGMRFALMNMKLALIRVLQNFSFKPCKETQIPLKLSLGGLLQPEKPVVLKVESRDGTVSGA

Row | Papp A→B at 2 h [2] [nm/s] | inhibition (INH) [3] [%] | AUC(0-t) at 48 h [4] [µg·h/mL] | bioavailability [5] [%] | Drug metabolism (Cytochrome P450 3A4) | Drug uptake [10] | Tmax [11] [h] | Cmax [12] [ng/mL] | Structure (SMILES) | inhibition (INH) [1] [%] | Activity [6] | Activity [7] | Activity [8] | Activity [9] | Drug uptake [13] | Kp at 24 h [14] | Kp at 24 h [15] | Activity (MDA-MB-231) | Time (NCI-H460 [16]) [days] | Time (NCI-H460 [17]) [days] | Activity [18]
1 | 0.02 | < 50 | 0.129 | 11.2 | Metabolite_Detected | Not Active | 13.3 | 7.1 | COc1cc2c(cc1OC)CN(CCc1ccc(-n3nnc(-c4cc(OC)c(OC)cc4NC(=O)c4cc(=O)c5ccccc5o4)n3)cc1)CC2 | < 50 | Non-Toxic | Non-Toxic | Non-Toxic | Toxic |  |  |  |  |  |  | 
2 |  |  |  |  |  |  |  |  | CC(=O)O[C@H]1C(=O)[C@@]2(C)[C@H]([C@H](OC(=O)c3ccccc3)[C@]3(O)C[C@H](OC(=O)[C@H](O)[C@@H](NC(=O)c4ccccc4)c4ccccc4)C(C)=C1C3(C)C)[C@]1(OC(C)=O)CO[C@@H]1C[C@@H]2O [PACLITAXEL] |  |  |  |  |  | Active | > 1 | > 1 | Active | 8.5 | 8.7 | Toxic
